Assay outcomes: PubChem, Johns Hopkins Ion Channel Center
Hits are enriched below; roughly 3.5% of the tested compounds scored in any of these assays.
MrgX1 PAM = allosterically activates human MrgX1 receptor signaling; Q96LB2; MrgX1-HEK293, Fluo-4 calcium flux, FDSS; active compounds read high; B-score at 10 µM; 0.63% of 310,000 active; AID 588675;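 active means plate-corrected calcium response at least 3 library SD above typical, normal starting fluorescence, not activating the receptor alone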;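 further: compound read alongside a low EC10 to EC30 dose of BAM8-22 agonist; peak minus trough fluorescence over baseline measured at the second addition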
Target sequence (Q96LB2 whole entry, looked up): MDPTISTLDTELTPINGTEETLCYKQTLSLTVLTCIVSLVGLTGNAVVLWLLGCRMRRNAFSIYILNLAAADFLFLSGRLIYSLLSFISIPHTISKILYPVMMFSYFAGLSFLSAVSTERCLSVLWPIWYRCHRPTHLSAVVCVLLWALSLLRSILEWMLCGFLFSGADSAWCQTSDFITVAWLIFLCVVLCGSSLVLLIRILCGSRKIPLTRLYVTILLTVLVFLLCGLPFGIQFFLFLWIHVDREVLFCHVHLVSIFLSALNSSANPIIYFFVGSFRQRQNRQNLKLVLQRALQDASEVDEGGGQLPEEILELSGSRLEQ
MrgX1 antag = human MrgX1 receptor antagonism, primary screen | Q96LB2 | MRGX1-HEK293 calcium flux, Fluo-4, BAM8-22 antagonism; active compounds read low | B-score at 10 µM | 1.3% of 310,000 active | AID 588676;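 active means calcium-response B-score plate-corrected more than 3 library SD below zero, starting fluorescence within 5 deviations, no agonist response on first addition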;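 further: peak minus trough fluorescence over baseline after final BAM8-22 challenge near maximal dose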
RGS4 act = potentiators or activators of RGS4; B-score at 10 µM; 0.92% of 310,000 active; AID 463111; HEK293 M3R/inducible RGS4, carbachol calcium flux Fluo4; active compounds read low;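 active means B-score of the integrated calcium signal more than 4 SD below the library mean, with starting fluorescence not abnormally high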;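 further: negative B-score means reduced calcium response which marks RGS4 activation or potentiation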
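Reagent: ECmax carbachol challenge; Test system: M3R-expressing HEK293 line, RGS4 induced by doxycycline; Schedule: overnight RGS4 induction, 30 min dye load 37 °C, 20 min compound RT; Detection: calcium dye Fluo4 fluorescence; Read-out: Agonist-evoked peak-minus-minimum fluorescence over baseline, integrated ratio, B score.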
RGS4 inh = inhibitors of human RGS4; P49798; HEK293 M3R/RGS4 inducible, Fluo-4 calcium flux; active compounds read high; triggered by carbachol at its EC20; B-score at 10 µM; 0.45% of 310,000 active; AID 463165;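 active means B-score, a plate-corrected calcium signal, over three deviations above library mean, with baseline fluorescence within five deviations of library mean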;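 further: RGS4 expression induced by doxycycline in cells with stable M3 receptor; B-score is computed from the integrated fluorescence ratio over baseline after carbachol; higher B-score means a larger calcium signal and so more RGS4 inhibition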
Target sequence (P49798 whole entry, looked up): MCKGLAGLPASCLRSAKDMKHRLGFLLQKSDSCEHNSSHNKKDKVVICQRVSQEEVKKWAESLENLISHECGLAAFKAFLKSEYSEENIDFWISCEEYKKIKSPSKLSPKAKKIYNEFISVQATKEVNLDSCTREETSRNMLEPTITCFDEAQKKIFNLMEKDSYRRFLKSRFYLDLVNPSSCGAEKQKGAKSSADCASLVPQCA
MrgX1 agonist = activates human MrgX1 receptor signaling; 0.44% of 310,000 active; MrgX1-HEK293 cells, Fluo-4 calcium fluorescence, agonist mode; active compounds read high; B-score at 10 µM;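 active means calcium response B-score plate-corrected fluorescence ratio at least 3 library SD, with starting fluorescence B-score inside 5 SD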
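Assay system: stable human MrgX1 HEK293 cell line. Quantity: 15,000 cells per well. Schedule: cells plated overnight, dye loaded 0.5 h 37 °C, 0.5 h room temperature. Detection: Fluo-4 NW calcium-flux fluorescence, kinetic read. Read-out basis: peak-minus-minimum fluorescence over baseline, converted to B scores. Control set: positive and negative control wells on each plate.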
Active calls of the source: *.

Results for O=C(c1ccc(=O)n(Cc2ccc(Cl)c(Cl)c2)c1)N1CCOCC1 ?
MrgX1 PAM: inactive; MrgX1 antag: -7.4*; RGS4 act: inactive; RGS4 inh: inactive; MrgX1 agonist: inactive

Results for CN(C)c1ccc(/C=N/NC(=O)CNC(=O)/C=C/c2ccco2)cc1 ?
MrgX1 PAM: inactive; MrgX1 antag: inactive; RGS4 act: inactive; RGS4 inh: inactive; MrgX1 agonist: inactive

How did CCCCn1c(-c2ccc([N+](=O)[O-])cc2)n[nH]c1=S do in these assays?
MrgX1 PAM: inactive; MrgX1 antag: inactive; RGS4 act: -10*; RGS4 inh: inactive; MrgX1 agonist: inactive

Results for O=C(NCc1ccco1)/C(=C/c1ccccc1F)NC(=O)c1ccccc1 ?
MrgX1 PAM: inactive; MrgX1 antag: inactive; RGS4 act: inactive; RGS4 inh: inactive; MrgX1 agonist: inactive

How did COc1ccc(C(=O)c2ccc(OC)c(OC)c2)cc1 do in these assays?
MrgX1 PAM: inactive; MrgX1 antag: -5*; RGS4 act: inactive; RGS4 inh: inactive; MrgX1 agonist: inactive

How did OC(CNCCC(c1ccccc1)c1ccccc1)COc1ccccc1 (configuration not stated) do in these assays?
MrgX1 PAM: inactive; MrgX1 antag: inactive; RGS4 act: inactive; RGS4 inh: inactive; MrgX1 agonist: inactive

How did Cc1cccn2c(=O)c3cc(C(=O)NCc4ccco4)c(=N)n(CCc4ccccc4)c3nc12 do in these assays?
MrgX1 PAM: inactive; MrgX1 antag: inactive; MrgX1 agonist: inactive

How did CC(C)(CNC(=O)Cc1ccc(Br)cc1)N1CCOCC1 do in these assays?
MrgX1 PAM: inactive; MrgX1 antag: inactive; RGS4 act: inactive; RGS4 inh: inactive; MrgX1 agonist: inactive

What do the screens show for `Cc1nc(N2CCN(Cc3ccccc3)CC2)nc2c1C(=O)CC(C)C2` (configuration not stated)?
MrgX1 PAM: inactive; MrgX1 antag: inactive; RGS4 act: inactive; RGS4 inh: inactive; MrgX1 agonist: inactive

How did O=c1[nH]c2ccccc2nc1-c1ccccc1 do in these assays?
MrgX1 PAM: inactive; MrgX1 antag: inactive; RGS4 act: inactive; RGS4 inh: inactive; MrgX1 agonist: inactive

Results for COc1cc(/C=N/NC(=O)c2cc3c(ccc4ccccc43)o2)cc(OC)c1O ?
MrgX1 PAM: inactive; MrgX1 antag: inactive; RGS4 act: -7.3*; RGS4 inh: inactive; MrgX1 agonist: inactive

How did Cc1c(NC(=O)Nc2ccc(Cl)cc2)c(=O)n(-c2ccccc2)n1C do in these assays?
MrgX1 PAM: inactive; MrgX1 antag: -5.9*; RGS4 act: inactive; RGS4 inh: inactive; MrgX1 agonist: inactive

How did Cc1ccc(NC(=O)CC2C(=O)NC3CCCCC3N2C(=O)c2ccc(F)cc2)cc1C (configuration not stated) do in these assays?
MrgX1 PAM: inactive; MrgX1 antag: inactive; RGS4 act: inactive; RGS4 inh: inactive; MrgX1 agonist: inactive

How did COc1ccc(C(=O)Nc2ccccc2C(=O)O)cc1Cl do in these assays?
MrgX1 PAM: inactive; MrgX1 antag: inactive; RGS4 act: inactive; RGS4 inh: inactive; MrgX1 agonist: inactive

Results for COc1cccc(CNC(=O)CCC2CCCN(C(=O)c3ccc(C)nc3)C2)c1 (configuration not stated) ?
MrgX1 PAM: inactive; MrgX1 antag: inactive; RGS4 act: inactive; RGS4 inh: inactive; MrgX1 agonist: inactive

Results for COc1cc2ccccc2cc1C(=O)Nc1sc2c(c1C(N)=O)CCN(C(C)C)C2 ?
MrgX1 PAM: inactive; MrgX1 antag: inactive; RGS4 act: -7.5*; RGS4 inh: inactive; MrgX1 agonist: inactive

How did Cn1cccc1/C=C1\CCC/C(=C\c2cccn2C)C1=O do in these assays?
MrgX1 PAM: inactive; MrgX1 antag: inactive; RGS4 act: inactive; RGS4 inh: inactive; MrgX1 agonist: 38*

How did CSc1ccc(S(=O)(=O)N2CCC(C(=O)N3CCc4ccccc4C3)CC2)cc1 do in these assays?
MrgX1 PAM: inactive; MrgX1 antag: inactive; RGS4 act: inactive; RGS4 inh: inactive; MrgX1 agonist: inactive

What do the screens show for `c1ccc(C(c2ccccc2)N2CCN(c3nc4ccccc4n4cnnc34)CC2)cc1`?
MrgX1 PAM: inactive; MrgX1 antag: inactive; RGS4 act: -7.2*; RGS4 inh: inactive; MrgX1 agonist: inactive

How did CC(/C=N/NC(=O)c1ccc(Cn2cc([N+](=O)[O-])cn2)o1)=C\c1ccccc1 do in these assays?
MrgX1 PAM: inactive; MrgX1 antag: -5.4*; RGS4 act: inactive; RGS4 inh: inactive; MrgX1 agonist: inactive

How did COc1cc(/C=N/n2cc(-c3ccccc3)[nH]c2=S)cc(OC)c1O do in these assays?
MrgX1 PAM: 11*; MrgX1 antag: inactive; RGS4 act: inactive; RGS4 inh: inactive; MrgX1 agonist: inactive

What do the screens show for `O=C(Nc1ccccc1C(=O)NCCc1ccc(O)cc1)c1ccco1`?
MrgX1 PAM: inactive; MrgX1 antag: inactive; RGS4 act: inactive; RGS4 inh: inactive; MrgX1 agonist: inactive

What do the screens show for `Cc1ccc(S(=O)(=O)Oc2ccc(/C=C3/C(=N)N4C(=NC3=O)SN=C4S(C)(=O)=O)cc2)cc1`?
MrgX1 PAM: 17*; MrgX1 antag: inactive; RGS4 act: inactive; RGS4 inh: inactive; MrgX1 agonist: inactive

How did CCOc1cc(/C=N/NC(=O)c2cc(-c3cccc(OC)c3)nc3ccccc23)ccc1O do in these assays?
MrgX1 PAM: inactive; MrgX1 antag: inactive; RGS4 act: inactive; RGS4 inh: inactive; MrgX1 agonist: inactive

Results for O=C(NNC(=O)c1cccc(S(=O)(=O)N2CCN(c3ccccc3)CC2)c1)c1ccc(Cl)cc1 ?
MrgX1 PAM: inactive; MrgX1 antag: inactive; RGS4 act: inactive; RGS4 inh: inactive; MrgX1 agonist: inactive

What do the screens show for `CCOC(=O)/C(C#N)=C/c1c(N2CCN(c3ccccc3)CC2)nc2c(C)cccn2c1=O`?
MrgX1 PAM: inactive; MrgX1 antag: inactive; RGS4 act: -7.8*; RGS4 inh: inactive; MrgX1 agonist: inactive

How did O=C(O)c1ccc(/C=N/NC(=O)C2CC2(c2ccccc2)c2ccccc2)cc1 (configuration not stated) do in these assays?
MrgX1 PAM: inactive; MrgX1 antag: -5.7*; RGS4 act: inactive; RGS4 inh: inactive; MrgX1 agonist: inactive

What do the screens show for `O=C(NCCCO)C12CC3CC(CC(C3)C1)C2`?
MrgX1 PAM: inactive; MrgX1 antag: inactive; RGS4 act: inactive; RGS4 inh: inactive; MrgX1 agonist: inactive

How did CCC1CCCCN1S(=O)(=O)c1ccc(C(=O)Nc2nnc(C3CC3)o2)cc1 (configuration not stated) do in these assays?
MrgX1 PAM: inactive; MrgX1 antag: inactive; RGS4 act: inactive; RGS4 inh: inactive; MrgX1 agonist: inactive
